≈ marks a conversion by molar mass, not a printed value. Calls of active or inactive are those of the source. The calls are words filed in the database; no cut-off is given here.
Key:
[1] = Kinetic solubility of the compound; assay type: physicochemical; conditions: for solubility kinetic: read-out: Kinetic_solubility
[2] = system: PC-3; assay: Cytotoxicity against human PC3 cells after 4 days by CellTiter-Glo assay; conditions: PC-3, 96 h
[3] = Inhibition of mTORC2 in human NCI-PC3 cells assessed as inhibition of AKT phosphorylation
[4] = Cytotoxicity against human MCF7 neo/Her2 cells after 3 days by CellTiter-Glo assay; conditions: MCF7, 72 h
[5] = target: Cytochrome P450 3A4 (Homo sapiens, UniProt P08684); assay: Time dependent inhibition of human CYP3A4 preincubated for 30 mins in presence of NADPH; assay type: ADME
Outline: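 TDI IC50 is the inhibitor concentration giving 50% loss of CYP3A4 activity after a 30 min pre-incubation with NADPH. It is reported as clean where no IC50 could be measured.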

[6] = Antitumor activity against human MCF7-neo/Her2 xenografted in nude mouse at 37 mg/kg, qd measured after 14 days; assay type: functional; conditions: 336 h, read-out: TGI
[7] = system: Mus musculus; assay: Unbound clearance in mouse at 1 mg/kg, iv; assay type: ADME, organism-based; parameters: dose 1 mg/kg, route intravenous; conditions: in vivo
Outline: (§1)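 Mouse PK used iv dosing at 1 mg/kg as a 60% PEG solution and po dosing at 5 mg/kg as a suspension in MCT. Clearance, unbound clearance, Vss, t1/2 and oral bioavailability were derived from these doses.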

[8] = Half life in iv dosed dog; assay type: ADME, organism-based, Canis lupus familiaris; conditions: in vivo
[9] = Plasma protein binding in mouse at 5 uM after 4 hrs by rapid equilibrium dialysis; assay type: ADME, cell-free; conditions: read-out: PPB (converted)
[10] = Volume of distribution at steady state in mouse at 1 mg/kg, iv; assay type: ADME, organism-based; parameters: dose 1 mg/kg, route intravenous; conditions: in vivo, read-out: Vdss; outline: as §1
[11] = Plasma protein binding in rat at 5 uM after 4 hrs by rapid equilibrium dialysis; assay type: ADME, cell-free; conditions: read-out: PPB (converted)
[12] = system: Canis familiaris; assay: Unbound blood clearance in iv dosed dog; assay type: ADME, organism-based, Canis lupus familiaris; conditions: in vivo
[13] = system: Mus musculus; assay: Inhibition of mTORC1-mediated S6RP phosphorylation in human PC3 cells xenografted in NCR mouse up to 5 mg/kg, po measured at 6 hrs; assay type: functional, organism-based; parameters: dose 5 mg/kg; conditions: PC-3
[14] = Blood clearance in iv dosed dog; assay type: ADME, organism-based, Canis lupus familiaris; conditions: whole blood
[15] = Clearance in mouse liver microsomes; assay type: ADME, Microsome
[16] = Half life in mouse at 1 mg/kg, iv; assay type: ADME, organism-based; parameters: dose 1 mg/kg, route intravenous; conditions: in vivo; outline: as §1
[17] = Clearance in mouse at 1 mg/kg, iv; assay type: ADME, organism-based; parameters: dose 1 mg/kg, route intravenous; conditions: in vivo; outline: as §1
[18] = target: T1, Phosphatidylinositol 4,5-bisphosphate 3-kinase catalytic subunit delta isoform (Homo sapiens) (UniProt O00329); assay: Inhibition of PI3Kdelta (unknown origin) at 1 uM
T1 sequence (whole entry): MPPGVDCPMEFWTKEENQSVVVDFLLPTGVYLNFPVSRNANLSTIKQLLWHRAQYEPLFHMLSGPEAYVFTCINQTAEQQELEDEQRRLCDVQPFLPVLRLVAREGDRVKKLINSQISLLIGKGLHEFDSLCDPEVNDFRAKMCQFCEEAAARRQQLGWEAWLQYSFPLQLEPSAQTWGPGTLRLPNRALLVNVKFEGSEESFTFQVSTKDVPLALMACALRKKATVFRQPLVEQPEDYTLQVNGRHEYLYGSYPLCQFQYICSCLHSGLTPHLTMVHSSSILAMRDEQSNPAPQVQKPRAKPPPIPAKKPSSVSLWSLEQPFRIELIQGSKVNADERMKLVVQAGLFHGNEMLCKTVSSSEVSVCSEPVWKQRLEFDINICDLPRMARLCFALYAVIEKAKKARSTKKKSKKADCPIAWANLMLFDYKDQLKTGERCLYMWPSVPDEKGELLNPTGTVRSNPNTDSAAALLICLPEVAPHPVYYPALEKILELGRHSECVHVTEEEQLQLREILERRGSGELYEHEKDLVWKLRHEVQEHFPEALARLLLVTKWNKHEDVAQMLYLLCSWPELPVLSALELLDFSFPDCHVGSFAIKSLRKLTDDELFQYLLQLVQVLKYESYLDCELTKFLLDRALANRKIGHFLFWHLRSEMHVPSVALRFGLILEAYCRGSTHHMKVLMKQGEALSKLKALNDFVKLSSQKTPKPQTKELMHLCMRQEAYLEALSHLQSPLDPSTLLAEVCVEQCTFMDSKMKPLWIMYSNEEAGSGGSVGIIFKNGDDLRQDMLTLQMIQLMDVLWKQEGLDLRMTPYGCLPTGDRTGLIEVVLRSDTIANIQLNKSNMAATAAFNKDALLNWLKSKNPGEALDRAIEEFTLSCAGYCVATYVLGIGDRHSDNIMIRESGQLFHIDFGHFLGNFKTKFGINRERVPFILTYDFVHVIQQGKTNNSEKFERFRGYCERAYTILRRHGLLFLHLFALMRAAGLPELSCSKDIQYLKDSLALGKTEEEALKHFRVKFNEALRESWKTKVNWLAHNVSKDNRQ

[19] = Clearance in rat liver microsomes; assay type: ADME, Microsome
[20] = target: Serine/threonine-protein kinase mTOR (Homo sapiens, UniProt P42345); assay: Inhibition of human recombinant mTOR expressed in insect cells assessed as inhibition of phosphorylation of (GFP)-4-EBP1 protein after 30 mins by fluorescence resonance energy transfer assay
[21] = Antitumor activity against human MCF7-neo/Her2 xenografted in nude mouse at 12.5 mg/kg, qd measured after 14 days; assay type: functional; conditions: 336 h, read-out: TGI
[22] = Plasma protein binding in human at 5 uM after 4 hrs by rapid equilibrium dialysis; assay type: ADME, cell-free; conditions: read-out: PPB (converted)
[23] = system: Mus musculus; assay: Inhibition of mTORC2-mediated AKT phosphorylation in human PC3 cells xenografted in NCR mouse up to 5 mg/kg, po measured at 6 hrs; assay type: functional, organism-based; parameters: dose 5 mg/kg; conditions: PC-3
[24] = target: mTORC1 (Homo sapiens, UniProt P42345); assay: Inhibition of mTORC1 in human NCI-PC3 cells assessed as inhibition of p70S6K phosphorylation; assay type: cell-based
[25] = Oral bioavailability in mouse at 5 mg/kg; assay type: ADME, organism-based; conditions: in vivo; outline: as §1
[26] = Clearance in human liver microsomes; assay type: ADME, Microsome
[27] = Volume of distribution at steady state in iv dosed dog; assay type: ADME, organism-based, Canis lupus familiaris; conditions: in vivo, read-out: Vdss
[28] = system: Plasma; assay: Plasma concentration in NCR nude mouse xenografted with human PC3 cells at 50 to 100 mg/kg, po measured at 6 to 10 hrs; assay type: ADME, organism-based, PC-3; parameters: route oral; conditions: in vivo
[29] = species: Mus musculus; conditions: NCR, NCI-PC3, 50 to 100 mg/kg
[30] = species: Mus musculus; conditions: NCR, NCI-PC3, 50 to 100 mg/kg; remark: listed apart in the source
[31] = system: Plasma; assay: Unbound plasma concentration in NCR nude mouse xenografted with human PC3 cells at 50 to 100 mg/kg, po measured at 6 to 10 hrs; assay type: ADME, organism-based, PC-3; parameters: route oral; conditions: in vivo

Sequence of Cytochrome P450 3A4 (P08684 whole entry): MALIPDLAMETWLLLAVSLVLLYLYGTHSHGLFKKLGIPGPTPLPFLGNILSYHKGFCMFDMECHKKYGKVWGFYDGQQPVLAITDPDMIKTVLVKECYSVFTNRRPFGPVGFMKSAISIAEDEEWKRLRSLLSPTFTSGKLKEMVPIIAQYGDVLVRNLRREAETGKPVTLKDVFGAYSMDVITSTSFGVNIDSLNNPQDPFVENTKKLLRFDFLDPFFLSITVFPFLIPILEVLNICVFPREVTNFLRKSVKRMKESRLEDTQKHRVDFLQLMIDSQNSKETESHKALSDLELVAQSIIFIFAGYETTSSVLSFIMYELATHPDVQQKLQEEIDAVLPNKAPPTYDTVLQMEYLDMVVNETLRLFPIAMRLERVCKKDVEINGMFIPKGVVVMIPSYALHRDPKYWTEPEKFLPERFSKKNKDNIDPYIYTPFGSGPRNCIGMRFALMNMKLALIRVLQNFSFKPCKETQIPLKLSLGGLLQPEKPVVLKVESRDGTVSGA

Compound | Kinetic_solubility [1] | EC50 [2] [nM] | IC50 [3] [nM] | EC50 [4] [nM] | solubility kinetic [1] [µM] | IC50 [5] [µM] | CL free [7] [mL/min/kg] | fraction unbound at 4 h, 5 µM [9] | Vd [10] [L/kg] | fraction unbound at 4 h, 5 µM [11] | CLhep predicted [15] [mL/min/kg] | half-life [16] [min] | clearance [17] [mL/min/kg] | CLhep predicted [19] [mL/min/kg] | fraction unbound at 4 h, 5 µM [22] | bioavailability [25] [%] | CLhep predicted [26] [mL/min/kg] | also measured
CCNC(=O)Nc1ccc(-c2nc3c(c(N4CCOC[C@@H]4C)n2)C[C@H]2CC[C@@H]3N2C)cc1 | soluble | 123 | 16 | 489 | – | – | – | – | – | – | – | – | – | – | – | – | – | –
CCNC(=O)Nc1ccc(-c2nc3c(c(N4CCOC[C@@H]4C)n2)[C@@H]2CC[C@H](C3)N2C2COC2)cc1 | – | 579 | 45 | 971 | > 75 | – | – | – | – | – | – | – | – | – | – | – | – | –
CCNC(=O)Nc1ccc(-c2nc3c(c(N4CCOC[C@@H]4C)n2)[C@H]2CC[C@@H](C3)N2C(C)=O)cc1 | – | 180 | 30 | 460 | > 75 | 7.3 | – | – | – | – | – | – | – | – | – | – | – | –
CCNC(=O)Nc1ccc(-c2nc3c(c(N4CCOC[C@@H]4C)n2)CCN(C2COC2)C3)cc1 [RG-7603] | – | – | – | – | – | – | 100 | – | – | – | – | – | – | – | – | – | – | inhibition in vivo at 37 mg/kg [6]: 60%; IC50 [2]: 270 nM; IC50 [4]: 567 nM
CCNC(=O)Nc1ccc(-c2nc3c(c(N4CCOC[C@@H]4C)n2)[C@H]2CC[C@@H](C3)N2CC)cc1 | – | 145 | 3.2 | 184 | > 75 | – | – | – | – | – | – | – | – | – | – | – | – | –
CCNC(=O)Nc1ccc(-c2nc3c(c(N4CCOC[C@@H]4C)n2)C[C@@H]2CC[C@H]3N2C2COC2)cc1 | soluble | 29 | 3.4 | 75 | – | > 10 | 38 | 0.13 | 0.53 | 0.24 | 51 | 120 | 4.8 | 27 | 0.15 | 82 | 14 | half-life [8]: 186 min; CL free [12]: 44 mL/min/kg; inhibition [13]: Active; clearance [14]: 6 mL/min/kg; inhibition [18]: 51%; Ki [20]: 1.5 nM; inhibition in vivo at 12.5 mg/kg [21]: 57%; inhibition [23]: Active; IC50 [24]: 2.7 nM; Vd [27]: 3 L/kg
CCNC(=O)Nc1ccc(-c2nc3c(c(N4CCOC[C@@H]4C)n2)C[C@@H]2CC[C@H]3N2C(=O)COC)cc1 | soluble | 47 | 2.2 | 36 | – | – | 134 | 0.07 | 0.66 | 0.21 | 69 | 49.2 | 9.38 | 31 | 0.27 | 47 | 17 | –
CCNC(=O)Nc1ccc(-c2nc3c(c(N4CCOC[C@@H]4C)n2)[C@@H]2CC[C@H](C3)N2C)cc1 | – | 152 | 6.7 | 158 | > 75 | – | 53 | 0.54 | 2.6 | 0.8 | 58 | 64.2 | 34 | 28 | 0.81 | 82 | 15 | –
CCNC(=O)Nc1ccc(-c2nc3c(c(N4CCOC[C@@H]4C)n2)[C@H]2CC[C@@H](C3)N2C)cc1 | – | 103 | 3.9 | 97 | > 75 | – | 207 | 0.32 | 4.5 | 0.73 | 42 | 48 | 67 | 18 | 0.62 | 114 | 12 | concentration [28]: > 1000 nM; inhibition [29]: Active; inhibition [30]: Active; Cp(f) [31]: > 0.32 µM
CCNC(=O)Nc1ccc(-c2nc3c(c(N4CCOC[C@@H]4C)n2)C[C@@H]2CC[C@H]3N2C(C)=O)cc1 | soluble | 16 | 2 | 61 | – | – | 200 | 0.02 | 0.54 | 0.16 | 42 | 72 | 4.62 | 24 | 0.16 | 40 | 15 | –
CCNC(=O)Nc1ccc(-c2nc3c(c(N4CCOC[C@@H]4C)n2)[C@H]2CC[C@@H](C3)N2C2COC2)cc1 | – | 180 | 29 | 268 | > 75 | > 10 | – | – | – | – | – | – | – | – | – | – | – | –
CCNC(=O)Nc1ccc(-c2nc3c(c(N4CCOC[C@@H]4C)n2)[C@H]2CC[C@@H](C3)N2S(C)(=O)=O)cc1 | – | 260 | 18 | 806 | > 75 | 5 | – | – | – | – | – | – | – | – | – | – | – | –
CCNC(=O)Nc1ccc(-c2nc3c(c(N4CCOC[C@@H]4C)n2)C[C@@H]2CC[C@H]3N2S(C)(=O)=O)cc1 | soluble | 25 | 1.6 | 47 | – | 5 | 342 | 0.05 | 1.59 | 0.1 | 49 | 61.2 | 17.8 | 26 | 0.14 | 53 | 11 | –
CCNC(=O)Nc1ccc(-c2nc3c(c(N4CCOC[C@@H]4C)n2)C[C@@H]2CC[C@H]3N2C)cc1 | soluble | 37 | 2.1 | 84 | – | – | 165 | 0.14 | 1.5 | 0.32 | 50 | 78 | 24 | 22 | – | 133 | 14 | –
CCNC(=O)Nc1ccc(-c2nc3c(c(N4CCOC[C@@H]4C)n2)C[C@@H]2CC[C@H]3N2C(C)(C)C(=O)NC)cc1 | soluble | 13 | 0.6 | 17 | – | – | – | – | – | – | – | – | – | – | – | – | – | –
CCNC(=O)Nc1ccc(-c2nc3c(c(N4CCOC[C@@H]4C)n2)CN(C2COC2)CC3)cc1 | – | 797 | – | 1200 | 40 (≈ 18.1 µg/mL) | 2.5 | – | – | – | – | – | – | – | – | – | – | – | –
